Assay results taken from ChEMBL document CHEMBL1124626, “Inhibition of 125I-labeled ristocetin binding to Micrococcus luteus cells by the peptides related to bacterial cell wall mucopeptide precursors: quantitative structure-activity relationships” (J Med Chem, 1989).
Peptide text beside a SMILES is read from it.

Assays:
Micrococcus luteus [1] = assay: Inhibition of [125I]ristocetin binding to micrococcus luteus cell wall (UDP-N-acetylmuramylpentapeptide).; type: functional, organism-based
Method in brief: (§1)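 Lyophilized M. luteus cells were boiled in 1% sodium lauryl sulfate, washed with water, and stored at 4 °C. Ristocetin was iodinated with 125I/I2 and purified on CM-cellulose. Duplicate tubes held 50 μg cells, 1 μg labeled antibiotic and varied N-acetyl peptide in sodium citrate buffer, pH 5.1, in 0.2 mL at room temperature. Tubes were centrifuged at 10000g for 10 min and supernatant γ-counted. Ki came from Cheng-Prusoff using the Scatchard Kd.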

Micrococcus luteus [2] = assay: Inhibition of [125I]ristocetin binding to micrococcus luteus cells.; type: functional, organism-based; method in brief: as §1

Structure (SMILES): CC(=O)NCC(=O)N[C@H](CO)C(=O)O
- Ki (Micrococcus luteus [1]): 0.54 mM

Structure (SMILES): CC(=O)N[C@H](C)C(=O)N[C@H](C)C(=O)N[C@H](C)C(=O)O
- Ki (Micrococcus luteus [2]): 0.042 mM

Structure (SMILES): CC(=O)N[C@@H](CCCCN)C(=O)N[C@H](C)C(=O)N[C@H](C)C(=O)O
- Ki (Micrococcus luteus [1]): 0.016 mM

Structure (SMILES): CC(=O)NCC(=O)N[C@H](CC(N)=O)C(=O)O
- Ki (Micrococcus luteus [1]): 0.72 mM

Structure (SMILES): CC(=O)NCC(=O)N[C@@H](C(=O)O)C(C)C
- Ki (Micrococcus luteus [1]): 0.34 mM

Structure (SMILES): CC(=O)N[C@H](C)C(=O)N[C@H](Cc1ccccc1)C(=O)O
- Ki (Micrococcus luteus [2]): 0.0087 mM

Structure (SMILES): CC(=O)NCC(=O)N[C@H](Cc1ccccc1)C(=O)O
- Ki (Micrococcus luteus [2]): 0.0098 mM

Structure (SMILES): CC(=O)N[C@H](CC(C)C)C(=O)O
- Ki (Micrococcus luteus [1]): 2.8 mM

Structure (SMILES): CC(=O)N[C@H](CC(C)C)C(=O)N[C@H](CC(C)C)C(=O)O
- Ki (Micrococcus luteus [2]): 4.5 mM

Structure (SMILES): CC(=O)N[C@H](C)C(=O)NCC(=O)O
- Ki (Micrococcus luteus [2]): 3.1 mM

Structure (SMILES): CC(=O)N[C@H](CC(C)C)C(=O)NCC(=O)O
- Ki (Micrococcus luteus [2]): 11 mM

Structure (SMILES): CC(=O)NCC(=O)N[C@H](C)C(=O)O
- Ki (Micrococcus luteus [1]): 0.13 mM

Structure (SMILES): CC(=O)NCC(=O)N[C@H](CC(=O)O)C(=O)O
- Ki (Micrococcus luteus [1]): 1.4 mM

Structure (SMILES): CC(=O)N[C@H](C)C(=O)N[C@H](C)C(=O)O
- Ki (Micrococcus luteus [2]): 0.073 mM

Structure (SMILES): CC(=O)N1CCC[C@H]1C(=O)NCC(=O)NCC(=O)O (Ac-Pro-Gly-Gly-OH)
- Ki (Micrococcus luteus [2]): 1.6 mM

Structure (SMILES): CC(=O)NCC(=O)N[C@@H](CC(C)C)C(=O)O
- Ki (Micrococcus luteus [2]): 0.59 mM

Structure (SMILES): CC[C@@H](C)[C@@H](NC(C)=O)C(=O)O
- Ki (Micrococcus luteus [1]): 2.8 mM

Structure (SMILES): CC(=O)N[C@H](CC(C)C)C(=O)NCC(=O)NCC(=O)O
- Ki (Micrococcus luteus [1]): 1.9 mM

Structure (SMILES): CC(=O)N[C@@H](Cc1ccc(O)cc1)C(=O)NCC(=O)NCC(=O)O (Ac-Tyr-Gly-Gly-OH)
- Ki (Micrococcus luteus [1]): 1.3 mM

Structure (SMILES): CC(=O)NCC(=O)NCC(=O)NCC(=O)O (Ac-Gly-Gly-Gly-OH)
- Ki (Micrococcus luteus [1]): 7.1 mM

Structure (SMILES): CC(=O)N[C@H](Cc1c[nH]c2ccccc12)C(=O)O
- Ki (Micrococcus luteus [2]): 0.16 mM

Structure (SMILES): CC(=O)N[C@H](CC(N)=O)C(=O)O
- Ki (Micrococcus luteus [1]): 9 mM

Structure (SMILES): CC(=O)N[C@@H](C(=O)O)C(C)C
- Ki (Micrococcus luteus [1]): 3.1 mM

Structure (SMILES): CC(=O)N[C@@H](Cc1ccccc1)C(=O)NCC(=O)NCC(=O)O (Ac-Phe-Gly-Gly-OH)
- Ki (Micrococcus luteus [2]): 1.6 mM

Structure (SMILES): CC(=O)NCC(=O)NCC(=O)O
- Ki (Micrococcus luteus [1]): 4.6 mM

Structure (SMILES): CC(=O)N[C@@H](CC(C)C)C(=O)NCC(=O)NCC(=O)O
- Ki (Micrococcus luteus [1]): 2 mM

Structure (SMILES): CC(=O)N[C@H](C)C(=O)O
- Ki (Micrococcus luteus [2]): 3.2 mM

Structure (SMILES): CSCC[C@@H](NC(C)=O)C(=O)O
- Ki (Micrococcus luteus [2]): 2.4 mM

Structure (SMILES): CC(=O)NC(C(=O)O)c1ccc(O)cc1 (centres undefined)
- Ki (Micrococcus luteus [1]): 4.2 mM

Structure (SMILES): CC(=O)NCC(=O)N[C@@H](C(=O)O)[C@H](C)O
- Ki (Micrococcus luteus [1]): 4.7 mM

Structure (SMILES): CC(=O)N[C@@H](Cc1c[nH]c2ccccc12)C(=O)NCC(=O)NCC(=O)O (Ac-Trp-Gly-Gly-OH)
- Ki (Micrococcus luteus [2]): 1.2 mM

Structure (SMILES): CC(=O)NCC(=O)O [ACETURIC ACID]
- Ki (Micrococcus luteus [2]): 29 mM

Structure (SMILES): C[C@@H](NC(=O)OCc1ccccc1)C(=O)O
- Ki (Micrococcus luteus [1]): 5.1 mM

Structure (SMILES): CC(=O)N[C@H](Cc1ccccc1)C(=O)O
- Ki (Micrococcus luteus [2]): 0.1 mM
